Assay results from ChEMBL document CHEMBL3232803, “Optimization of potency and pharmacokinetic properties of tetrahydroisoquinoline transient receptor potential melastatin 8 (TRPM8) antagonists” (J Med Chem, 2014).

Legend:
Type in all cases: ADME, organism-based
[1] = Oral bioavailability in Sprague-Dawley rat; conditions: in vivo
Outline: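 Male Sprague−Dawley rats, n = 3 per group. Iv arm: fed animals, 2 mg/kg in DMSO. Oral arm: fasted animals, 5 or 10 mg/kg by gavage as a suspension in 5% Tween 80/Oraplus. Plasma sampled to 16 h, measured by LC-MS/MS, analysed noncompartmentally.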

[2] = Volume of distribution at steady state in Sprague-Dawley rat at 2 mg/kg, iv by LC-MS/MS analysis; parameters: dose 2 mg/kg, route intravenous; conditions: in vivo, read-out: Vdss
Outline: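 Fed male Sprague−Dawley rats (n = 3) dosed iv at 2 mg/kg in DMSO. Plasma sampled up to 16 h, quantified by LC-MS/MS. Noncompartmental analysis of total plasma concentration-time data.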

[3] = Cmax in Sprague-Dawley rat at 5 mg/kg, po by LC-MS/MS analysis; parameters: dose 5 mg/kg, route oral; conditions: in vivo
Outline: (§1)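 Fasted male Sprague−Dawley rats (n = 3) given oral gavage as a suspension in 5% Tween 80/Oraplus. Blood sampled up to 16 h post dose, plasma prepared by centrifugation and assayed by LC-MS/MS. Total plasma concentration-time data analysed by noncompartmental methods.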

[4] = AUC (0 to infinity) in Sprague-Dawley rat at 5 mg/kg, po by LC-MS/MS analysis; parameters: time infinity, dose 5 mg/kg, route oral; conditions: plasma; outline: as §1
[5] = Oral bioavailability in Sprague-Dawley rat at 5 mg/kg by LC-MS/MS analysis; conditions: in vivo; outline: as §1
[6] = Tmax in Sprague-Dawley rat at 5 mg/kg, po by LC-MS/MS analysis; parameters: dose 5 mg/kg, route oral; conditions: in vivo; outline: as §1
[7] = Plasma concentration in unilateral cartoid artery cannulated Sprague-Dawley rat model at 3 mg/kg, po after […]; parameters: dose 3 mg/kg, route oral

N#Cc1ccc(NC(=O)N2CCc3cccnc3[C@H]2c2ccc(C(F)(F)F)cc2)cc1
bioavailability [1]: 70%

C[C@H](NC(=O)N1CCc2cccnc2[C@H]1c1ccc(C(F)(F)F)cc1)C(F)(F)F
Vd [2]: 2.7 L/kg
Cmax [3]: 1580 nM
AUC(0-inf) [4]: 12 µM·h

C[C@H](NC(=O)N1CCc2ccccc2[C@H]1c1ccc(C(F)(F)F)c(F)c1)C(F)(F)F
Vd [2]: 3 L/kg
Cmax [3]: 1670 nM
AUC(0-inf) [4]: 12.1 µM·h
bioavailability [5]: 67%

C[C@H](NC(=O)N1CCc2cccnc2[C@H]1c1ccc(C(F)(F)F)c(F)c1)C(F)(F)F
Vd [2]: 1.7 L/kg
Cmax [3]: 3860 nM
AUC(0-inf) [4]: 71.9 µM·h
bioavailability [5]: 51%
Tmax [6]: 5.3 h
concentration at […] [7]: 1270 nM
